Assay results taken from publication PMC8667933 (Journal of Enzyme Inhibition and Medicinal Chemistry, 2021).

Experiments:
[1] = biological target: T1, ERRα (Homo sapiens, UniProt P11474); assay: ERRα functional assay: mammalian two-hybrid reporter gene assay; assay type: cell-based
T1 sequence (P11474 193-421 limits assumed): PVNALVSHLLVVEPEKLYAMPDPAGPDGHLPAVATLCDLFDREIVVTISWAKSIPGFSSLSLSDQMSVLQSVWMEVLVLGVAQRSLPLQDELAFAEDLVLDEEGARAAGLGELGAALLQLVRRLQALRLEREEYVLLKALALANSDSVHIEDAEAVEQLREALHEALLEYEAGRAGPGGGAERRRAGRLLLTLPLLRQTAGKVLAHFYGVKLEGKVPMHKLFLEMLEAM

[2] = biological target: T2, ERRα LBD (Homo sapiens, UniProt P11474); assay: TR-FRET co-activator assay; assay type: binding
T2 sequence (P11474 193-421 limits assumed): T1 sequence (P11474 193-421 limits assumed)

[3] = test system: MCF-7; assay: CCK-8 cell viability assay, MCF-7; assay type: cell-based, human; conditions: for suppression of cell proliferation: MCF-7, 10 μM, CCK-8
Method in brief: (§1)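 Log-phase cells seeded in 96-well plates and incubated overnight, then exposed to test compound or vehicle. Viability runs: 1, 3 and 10 μM for 24 h and 48 h. IC50: a range of concentrations for 24 h. Proliferation read by CCK-8 per kit procedure. Mean ± SEM of n = 3; two-tailed unpaired t-test vs vehicle.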

[4] = test system: MDA-MB-231; assay: CCK-8 cell viability assay, MDA-MB-231; assay type: cell-based, human; conditions: for suppression of cell proliferation: MDA-MB-231, 10 μM, CCK-8
Method in brief: as §1

[5] = test system: HCC-1937; assay: CCK-8 cell viability assay, HCC-1937; assay type: cell-based, human; conditions: for suppression of cell proliferation: HCC-1937, 10 μM, CCK-8
Method in brief: as §1

[6] = test system: MCF-7; assay: Colony formation assay, MCF-7; assay type: cell-based, human; conditions: MCF-7, high-dose 1 μM
Method in brief: (§2)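 1 × 10^3 cells/well plated in 6-well plates and cultured overnight. Medium then replaced with vehicle or test compound at 0.3 or 1 μM. Exposure is 7 days per legend and 2 weeks (until colonies visible) per methods. Colonies washed with PBS, fixed in 4% paraformaldehyde, stained 30 min with 0.1% crystal violet, imaged and counted. n = 3, mean ± SEM, unpaired t-test.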

[7] = test system: MDA-MB-231; assay: Colony formation assay, MDA-MB-231; assay type: cell-based, human
Method in brief: as §2

[8] = test system: MCF-7 and MDA-MB-231 cells; assay: Transwell migration assay; assay type: cell-based, human; conditions: 24 h
[9] = test system: MCF-7; assay: Transwell invasion assay; assay type: cell-based, human; conditions: MCF-7, high-dose (3 μM), 24 h
[10] = test system: MDA-MB-231; assay: Transwell invasion assay; assay type: cell-based, human; conditions: 24 h
[11] = test system: ERRα-regulated target genes (PGC-1α, PDK4, osteopontin, pS2); assay: Quantitative RT-PCR of ERRα-regulated target genes in MDA-MB-231 cells; assay type: cell-based, human; conditions: high-dose 3 μM, 24 h
Method in brief: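 MDA-MB-231 cells exposed 24 h to 0.1% DMSO or test compound at 1 or 3 μM. Total RNA isolated with Trizol, reverse-transcribed, and analysed by real-time PCR for PGC-1α, PDK4, osteopontin (SPP1) and pS2 (TFF1) mRNA. Mean ± SEM of n = 3; two-tailed unpaired t-test vs vehicle.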

[12] = test system: MDA-MB-231 xenograft tumour; assay: Breast cancer xenografts in nude mice; assay type: in vivo, BALB/c nude mice; conditions: 30 mg/kg every other day, intraperitoneally, 30 days
Method in brief: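 6-week-old BALB/c nude mice were implanted subcutaneously with 2 × 10^6 MDA-MB-231 cells each. Dosing began once tumours averaged >100 mm3: i.p. 30 mg/kg every other day for 30 days in 0.9% saline with 0.5% 2-phenylethanol and 1.5% Tween 80, vehicle-only controls. Tumours measured every 5 days, V = length × width² × 0.5; body weight every 10 days. n = 6, mean ± SEM, two-tailed unpaired t-test vs vehicle.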

[13] = test system: MDA-MB-231 cells with ERRα knock-down; assay: Viability of MDA-MB-231 cells after ERRα knock-down; assay type: cell-based, human; conditions: siRNA (legend: shERRα vs shCtrl)
[14] = Body weight and overt toxicity in xenograft mice; assay type: in vivo, BALB/c nude mice; conditions: 30 mg/kg every other day, intraperitoneally, vs control group

## O=[N+]([O-])c1ccc(S(=O)(=O)Nc2ccccc2Oc2ccccc2)cc1 [compound 8, 4-Nitro-N-(2-phenoxyphenyl)benzenesulfonamide]
[1]
  IC50: 1.76 µM

## O=[N+]([O-])c1ccc(S(=O)(=O)Nc2ccccc2Oc2ccc(Cl)cc2)cc1 [compound 9, N-(2–(4-chlorophenoxy)phenyl)-4-nitrobenzenesulfonamide]
[1]
  IC50: 2.02 µM

## Cc1ccc(Oc2ccccc2NS(=O)(=O)c2ccc([N+](=O)[O-])cc2)cc1 [compound 10, 4-Nitro-N-(2-(p-tolyloxy)phenyl)benzenesulfonamide]
[1]
  IC50: 1.23 µM
[1]; ratio of IC50 values, compound 10 vs compound 14
  inhibiting activity relative to compound 14: 1.5 times

## COc1ccc(Oc2ccccc2NS(=O)(=O)c2ccc([N+](=O)[O-])cc2)cc1 [compound 11, N-(2–(4-methoxyphenoxy)phenyl)-4-nitrobenzenesulfonamide]
[1]
  IC50: 0.8 µM
[1]; ratio of IC50 values, compound 11 vs compound 10
  fold more active than compound 10: 1.5 fold
[2]
  IC50: 0.681 µM
[3]; Homo sapiens, MCF7, 24 h, read-out: IC50, cell proliferation
  IC50: 15.4 µM
[3]; 24 h
  suppression of cell proliferation: 23.5%
[3]; 48 h
  suppression of cell proliferation: 37.4%
[4]; Homo sapiens, MDA-MB-231, 24 h, read-out: IC50, cell proliferation
  IC50: 9.15 µM
[4]; 24 h
  suppression of cell proliferation: 38.9%
[4]; 48 h
  suppression of cell proliferation: 44.3%
[5]; 24 h
  suppression of cell proliferation: 31.0%
[5]; 48 h
  suppression of cell proliferation: 38.0%
[5]; Homo sapiens, HCC1937, 24 h, read-out: IC50, cell proliferation
  IC50: 14.7 µM
[6]
  reduction of the number of colonies: 47.5%
[7]; MDA-MB-231, high-dose 1 μM
  reduction of the number of colonies: 70.3%
[7]; MDA-MB-231, low-dose 0.3 μM
  number of colonies: decreased significantly
[8]; 1 μM
  inhibition of breast cancer cells migration: moderate inhibition
[8]; high-dose 3 μM
  inhibition of breast cancer cells migration: much more potently inhibitory effect
[9]
  reduction in cell invasion: 31.5%
[10]; MB-231 cells, low-dose (1 μM)
  effect on cell invasion: weak effect
[10]; MDA-MB-231, high-dose (3 μM)
  reduction in cell invasion: 50.9%
[11]
  PGC-1α, PDK4, osteopontin and pS2 mRNA expression: notably reduced
[12]; MDA-MB-231 xenograft
  tumour growth inhibition: 23.58%
[12]; control 1508 mm^3
  tumour volume at the end of the experiment: 1152 mm^3
[13]
  effect of ERRα knock-down on compound-induced anti-proliferation: knock-down of ERRα reduced compound 11 induced anti-proliferation
[14]
  influence on weight of mice and overt toxicity: no notably compound-related influences on the weight of mice or any other symptoms of overt toxicity

## COc1ccc(Oc2ccccc2NS(=O)(=O)c2ccc(N)cc2)cc1 [compound 12, 4-Amino-N-(2–(4-methoxyphenoxy)phenyl)benzenesulfonamide]
[1]
  IC50: > 10 µM
[1]; reporter gene assay, HEK 293 T cells, 48 h
  IC50, inhibition of ERRα transcriptional activity: inactive

## Nc1ccc(S(=O)(=O)Nc2ccccc2Oc2ccc(Cl)cc2)cc1 [compound 13, 4-Amino-N-(2–(4-chlorophenoxy)phenyl)benzenesulfonamide]
[1]
  IC50: 1.61 µM

## Cc1ccc(Oc2ccccc2NS(=O)(=O)c2ccc(N)cc2)cc1 [compound 14, 4-Amino-N-(2-(p-tolyloxy)phenyl)benzenesulfonamide]
[1]
  IC50: 1.88 µM
